Experimental data reported in ChEMBL document CHEMBL4371064, “Erythrofordins D and E, two new cassaine-type diterpenes from Erythrophleum suaveolens” (2019).

Tests used:
Format in all cases: functional
SF-539 = experiment: Growth inhibition of human SF539 cells incubated for 48 hrs by sulforhodamine B assay; settings: SF-539, 48 h
Method in brief: (§1)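 Run in the NCI-60 human tumour cell line panel with dose-response testing. GI50 was determined for each cell line from its dose-response data.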

NCI-H226 = experiment: Growth inhibition of human NCI-H226 cells incubated for 48 hrs by sulforhodamine B assay; settings: NCI-H226, 48 h; method in brief: as §1
RPMI-8226 = experiment: Growth inhibition of human RPMI8226 cells incubated for 48 hrs by sulforhodamine B assay; settings: RPMI-8226, 48 h; method in brief: as §1
EKVX = experiment: Growth inhibition of human EKVX cells incubated for 48 hrs by sulforhodamine B assay; method in brief: as §1
COLO 205 = experiment: Growth inhibition of human COLO205 cells incubated for 48 hrs by sulforhodamine B assay; settings: COLO 205, 48 h; method in brief: as §1
SN12C = experiment: Growth inhibition of human SN12C cells incubated for 48 hrs by sulforhodamine B assay; method in brief: as §1
K562 = experiment: Growth inhibition of human K562 cells incubated for 48 hrs by sulforhodamine B assay; settings: K562, 48 h; method in brief: as §1
786-0 = experiment: Growth inhibition of human 786-0 cells incubated for 48 hrs by sulforhodamine B assay; settings: 786-0, 48 h; method in brief: as §1
SK-MEL-5 = experiment: Growth inhibition of human SK-MEL-5 cells incubated for 48 hrs by sulforhodamine B assay; settings: SK-MEL-5, 48 h; method in brief: as §1
ACHN = experiment: Growth inhibition of human ACHN cells incubated for 48 hrs by sulforhodamine B assay; method in brief: as §1
UACC-257 = experiment: Growth inhibition of human UACC257 cells incubated for 48 hrs by sulforhodamine B assay; settings: UACC-257, 48 h
Method in brief: (§2)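 Tested in the NCI 60-human-tumour-cell-line screen using the five-dose format. GI₅₀ was derived from each cell line's dose-response. TGI and LC₅₀ were derived from the same dose-response data.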

NCI-H460 = experiment: Growth inhibition of human NCI-H460 cells incubated for 48 hrs by sulforhodamine B assay; settings: NCI-H460, 48 h; method in brief: as §1
A498 = experiment: Growth inhibition of human A498 cells incubated for 48 hrs by sulforhodamine B assay; settings: A498, 48 h
Method in brief: (§3)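 Run within the NCI-60 human tumour cell line panel as a dose-response screen. For each cell line the readouts are GI50, TGI and LC50. Per-line log values also feed a mean-graph analysis, in which the arithmetic mean of the log values across all lines is subtracted from each line's log value.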

LOX IMVI = experiment: Growth inhibition of human LOXIMVI cells incubated for 48 hrs by sulforhodamine B assay; method in brief: as §1
HCT-116 = experiment: Growth inhibition of human HCT116 cells incubated for 48 hrs by sulforhodamine B assay; settings: HCT-116, 48 h; method in brief: as §1
HL-60(TB) = experiment: Growth inhibition of human HL-60(TB) cells incubated for 48 hrs by sulforhodamine B assay; settings: HL-60, 48 h; method in brief: as §3
NCI-H23 = experiment: Growth inhibition of human NCI-H23 cells incubated for 48 hrs by sulforhodamine B assay; settings: NCI-H23, 48 h; method in brief: as §1
UO-31 = experiment: Growth inhibition of human UO31 cells incubated for 48 hrs by sulforhodamine B assay; settings: UO-31, 48 h; method in brief: as §2
RXF 393 = experiment: Growth inhibition of human RXF393 cells incubated for 48 hrs by sulforhodamine B assay; settings: RXF 393, 48 h; method in brief: as §1
SF-268 = experiment: Growth inhibition of human SF268 cells incubated for 48 hrs by sulforhodamine B assay; settings: SF-268, 48 h; method in brief: as §1
HOP-62 = experiment: Growth inhibition of human HOP62 cells incubated for 48 hrs by sulforhodamine B assay; settings: HOP-62, 48 h; method in brief: as §1
DU-145 = experiment: Growth inhibition of human DU145 cells incubated for 48 hrs by sulforhodamine B assay; settings: DU-145, 48 h; method in brief: as §1
CCRF-CEM = experiment: Growth inhibition of human CCRF-CEM cells incubated for 48 hrs by sulforhodamine B assay; method in brief: as §1
BT-549 = experiment: Growth inhibition of human BT549 cells incubated for 48 hrs by sulforhodamine B assay; settings: BT-549, 48 h; method in brief: as §1
TK-10 = experiment: Growth inhibition of human TK10 cells incubated for 48 hrs by sulforhodamine B assay; settings: TK-10, 48 h; method in brief: as §2
OVCAR-5 = experiment: Growth inhibition of human OVCAR5 cells incubated for 48 hrs by sulforhodamine B assay; settings: OVCAR-5, 48 h; method in brief: as §1
SNB-75 = experiment: Growth inhibition of human SNB75 cells incubated for 48 hrs by sulforhodamine B assay; settings: SNB-75, 48 h; method in brief: as §1
OVCAR-4 = experiment: Growth inhibition of human OVCAR4 cells incubated for 48 hrs by sulforhodamine B assay; settings: OVCAR-4, 48 h; method in brief: as §1
OVCAR-3 = experiment: Growth inhibition of human OVCAR3 cells incubated for 48 hrs by sulforhodamine B assay; settings: OVCAR-3, 48 h; method in brief: as §1
[1] = read-out: pLC50 (the source's name) (converted)

SMILES: COC(=O)/C=C1\CC[C@H]2[C@@H](CC(=O)[C@H]3C(C)(C)C(=O)CC[C@]23C)[C@H]1C
- GI50 (SF-539): 575 nM
- LC50 (SF-539): 2090 nM
- TGI (SF-539; read-out: pTGI (converted)): 1100 nM
- GI50 (NCI-H226): 617 nM
- LC50 (NCI-H226): 2630 nM
- TGI (NCI-H226; read-out: pTGI (converted)): 1290 nM
- GI50 (RPMI-8226): 1290 nM
- LC50 (RPMI-8226): > 34.7 µM
- TGI (RPMI-8226; read-out: pTGI (converted)): 22.4 µM
- GI50 (EKVX): 407 nM
- LC50 (EKVX): 1910 nM
- TGI (EKVX; read-out: pTGI (converted)): 871 nM
- GI50 (COLO 205): 1230 nM
- LC50 (COLO 205): > 34.7 µM
- TGI (COLO 205; read-out: pTGI (converted)): 5.37 µM
- GI50 (SN12C): 513 nM
- LC50 (SN12C): > 34.7 µM
- TGI (SN12C; read-out: pTGI (converted)): 1860 nM
- GI50 (K562): 1150 nM
- LC50 (K562): > 34.7 µM
- TGI (K562; read-out: pTGI (converted)): 5.37 µM
- GI50 (786-0): 676 nM
- LC50 (786-0): 3.16 µM
- TGI (786-0; read-out: pTGI (converted)): 1450 nM
- GI50 (SK-MEL-5): 708 nM
- LC50 (SK-MEL-5): 3.16 µM
- TGI (SK-MEL-5; read-out: pTGI (converted)): 1480 nM
- GI50 (ACHN): 162 nM
- LC50 (ACHN): 1860 nM
- TGI (ACHN; read-out: pTGI (converted)): 617 nM
- GI50 (UACC-257): 891 nM
- LC50 (UACC-257): 18.6 µM
- TGI (UACC-257; read-out: pTGI (converted)): 2450 nM
- GI50 (NCI-H460): 170 nM
- LC50 (NCI-H460): 2140 nM
- TGI (NCI-H460; read-out: pTGI (converted)): 661 nM
- LC50 (A498): > 34.7 µM
- TGI (A498; read-out: pTGI (converted)): 1740 nM
- GI50 (LOX IMVI): 692 nM
- LC50 (LOX IMVI): 5.25 µM
- TGI (LOX IMVI; read-out: pTGI (converted)): 1660 nM
- GI50 (HCT-116): 646 nM
- LC50 (HCT-116): 2880 nM
- TGI (HCT-116; read-out: pTGI (converted)): 1380 nM
- GI50 (HL-60(TB)): 977 nM
- LC50 (HL-60(TB)): > 34.7 µM
- TGI (HL-60(TB); read-out: pTGI (converted)): 2750 nM
- GI50 (NCI-H23): 661 nM
- LC50 (NCI-H23): > 34.7 µM
- TGI (NCI-H23; read-out: pTGI (converted)): 1780 nM
- GI50 (UO-31): 550 nM
- LC50 (UO-31): 2240 nM
- TGI (UO-31; read-out: pTGI (converted)): 1100 nM
- GI50 (RXF 393): 776 nM
- CC50 (RXF 393; [1]): > 34.7 µM
- TGI (RXF 393; read-out: pTGI (converted)): 2570 nM
- GI50 (SF-268): 331 nM
- LC50 (SF-268): 1910 nM
- TGI (SF-268; read-out: pTGI (converted)): 813 nM
- GI50 (HOP-62): 550 nM
- CC50 (HOP-62; [1]): 2630 nM
- TGI (HOP-62; read-out: pTGI (converted)): 1200 nM
- GI50 (DU-145): 575 nM
- LC50 (concentration killing 50% of cells) (DU-145): 1950 nM
- TGI (DU-145; read-out: pTGI (converted)): 1050 nM
- GI50 (CCRF-CEM): 708 nM
- LC50 (CCRF-CEM): > 34.7 µM
- TGI (CCRF-CEM; read-out: pTGI (converted)): 2290 nM
- GI50 (BT-549): 676 nM
- LC50 (BT-549): 5.13 µM
- TGI (BT-549; read-out: pTGI (converted)): 1660 nM
- GI50 (TK-10): 794 nM
- LC50 (lethal concentration killing 50% of cells) (TK-10): 14.8 µM
- TGI (TK-10; read-out: pTGI (converted)): 2400 nM
- GI50 (OVCAR-5): 776 nM
- LC50 (OVCAR-5): 21.4 µM
- TGI (OVCAR-5; read-out: pTGI (converted)): 2340 nM
- GI50 (SNB-75): 550 nM
- LC50 (concentration killing 50% of cells) (SNB-75): 2630 nM
- TGI (SNB-75; read-out: pTGI (converted)): 1200 nM
- GI50 (OVCAR-4): 676 nM
- LC50 (OVCAR-4): 5.75 µM
- TGI (OVCAR-4; read-out: pTGI (converted)): 1620 nM
- GI50 (OVCAR-3): 661 nM
- LC50 (OVCAR-3): 2510 nM
- TGI (OVCAR-3; read-out: pTGI (converted)): 1290 nM
